This is an account of results in ChEMBL document CHEMBL1153998, “Discovery and structure-activity study of a novel benzoxaborole anti-inflammatory agent (AN2728) for the potential topical treatment of psoriasis and atopic dermatitis” (Bioorg Med Chem Lett, 2009).

Usually IC50 stands for the concentration that inhibits the measured activity by half.

The structures appear in SMILES notation. The source made the active and inactive calls. The rule behind the calls is not given here.

For series [1], the target named is T1, Phosphodiesterase 4 (Homo sapiens, UniProt P27815+Q08499+Q07343+Q08493). Description: Inhibition of PDE4 in human U937 cells assessed as accumulation of [3H]adenosine by scintillation counting. Type of series: cell-based. Conditions: u-937.
Series [2] addresses Dual specificity calcium/calmodulin-dependent 3',5'-cyclic nucleotide phosphodiesterase 1A (Homo sapiens, UniProt P54750). Description: Inhibition of human recombinant PDE1A3 expressed in baculovirus-infected insect Sf9 cells by modified two-step method. In short, it runs like this: (§1)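 Human recombinant enzymes from a baculoviral expression system, tested in a modified two-step PDE assay as part of a PDE1–11 isozyme panel. IC50 values were calculated from the means of three experiments.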

Series [3] relates to Mus musculus. The experiment in a line: Antiinflammatory activity in mouse ear edema model assessed as inhibition of PMA-induced ear edema at 1 mg/ear administered 2 times 30 mins before and 15 mins after PMA challenge measured after 6 hrs of PMA application relative to control. Type of series: functional.
The target of series [4] is High affinity 3',5'-cyclic-AMP phosphodiesterase 7A (Homo sapiens, UniProt Q13946). The experiment in a line: Inhibition of human recombinant PDE7A1 expressed in baculovirus-infected insect Sf9 cells by modified two-step method. In short, it runs like this:
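PDE7A1 was a human recombinant enzyme from a baculoviral expression system, tested in a modified two-step assay. Its substrate concentration was reduced compared with the other panel isozymes. IC50 values were calculated from the means of three experiments.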

Series [5] relates to PBMC. Description: Antiinflammatory activity in human PBMC assessed as inhibition of LPS-induced TNFalpha release in after 24 hrs by FACS Array analysis. Format: functional, cell-based. A general note: Flow cytometry measures light scatter and fluorescence of single cells or particles in a stream.
Series [6] concerns PBMC. The experiment in a line: Antiinflammatory activity in human PBMC assessed as inhibition of phytohemagglutininin-induced IL2 release after 24 hrs by FACS Array analysis. Type of series: functional, cell-based.
Series [7] concerns PBMC. Description: Antiinflammatory activity in human PBMC assessed as inhibition of phytohemagglutininin-induced IFN-gamma release after 24 hrs by FACSArray analysis. Format: functional, cell-based.
In series [8] the test system is PBMC. The experiment in a line: Antiinflammatory activity in human PBMC assessed as inhibition of phytohemagglutininin-induced IL5 release after 48 hrs by FACS Array analysis. Type of series: functional, cell-based.
Series [9] deals with PBMC. The experiment in a line: Antiinflammatory activity in human PBMC assessed as inhibition of phytohemagglutininin-induced IL10 release after 48 hrs by FACS Array analysis. Format: functional, cell-based.
Series [10] deals with Mus musculus. Description: Antiinflammatory activity in mouse ear edema model assessed as inhibition of PMA-induced ear edema at 3 mg/ear administered 2 times 30 mins before and 15 mins after PMA challenge measured after 6 hrs of PMA application relative to control. Format: functional.
The subject of a further series is L929. Description: Cytotoxicity against mouse L929 cells up to 100 uM. Type of series: cell-based.
The test system of series [11] is PBMC. Description: Antiinflammatory activity in human PBMC assessed as inhibition of IL1-beta release by FACSArray analysis. Type of series: functional, cell-based.
Series [12] relates to PBMC. Description: Antiinflammatory activity in human PBMC assessed as inhibition of IL4 release by FACS Array analysis. Format: functional, cell-based.
Another series deals with Phosphodiesterase 3 (Homo sapiens, UniProt Q14432+Q13370). The experiment in a line: Inhibition of human recombinant PDE3 catalytic domain expressed in baculovirus-infected insect Sf9 cells by modified two-step method. An outline of the steps: as §1
In series [13] the target is T1, Phosphodiesterase 4. The experiment in a line: Inhibition of human recombinant PDE4 catalytic domain expressed in baculovirus-infected insect Sf9 cells by modified two-step method.
For series [14], the target named is cGMP-dependent 3',5'-cyclic phosphodiesterase (Homo sapiens) (UniProt O00408). The experiment in a line: Inhibition of human recombinant PDE2 expressed in baculovirus-infected insect Sf9 cells at 10 uM by modified two-step method.
Series [15] concerns the target Phosphodiesterase 6 (Homo sapiens) (UniProt Q13956+P18545+P35913+O43924+P16499+P51160). Description: Inhibition of human recombinant PDE6 expressed in baculovirus-infected insect Sf9 cells at 10 uM by modified two-step method.
In series [16] the target is Phosphodiesterase 8 (Homo sapiens) (UniProt O95263+O60658). The experiment in a line: Inhibition of human recombinant PDE8 expressed in baculovirus-infected insect Sf9 cells at 10 uM by modified two-step method.
Series [17] addresses High affinity cGMP-specific 3',5'-cyclic phosphodiesterase 9A (Homo sapiens) (UniProt O76083). The experiment in a line: Inhibition of human recombinant PDE9 expressed in baculovirus-infected insect Sf9 cells at 10 uM by modified two-step method.
In series [18] the target is cAMP and cAMP-inhibited cGMP 3',5'-cyclic phosphodiesterase 10A (Homo sapiens) (UniProt Q9Y233). Description: Inhibition of human recombinant PDE10 expressed in baculovirus-infected insect Sf9 cells at 10 uM by modified two-step method.
Series [19] has as its target Dual 3',5'-cyclic-AMP and -GMP phosphodiesterase 11A (Homo sapiens) (UniProt Q9HCR9). The experiment in a line: Inhibition of human recombinant PDE11 expressed in baculovirus-infected insect Sf9 cells at 10 uM by modified two-step method.
The target in series [20] is cGMP-specific 3',5'-cyclic phosphodiesterase (Homo sapiens) (UniProt O76074). The experiment in a line: Inhibition of human recombinant PDE5 expressed in baculovirus-infected insect Sf9 cells at 10 uM by modified two-step method.

Chain of Dual specificity calcium/calmodulin-dependent 3',5'-cyclic nucleotide phosphodiesterase 1A (P54750 whole entry): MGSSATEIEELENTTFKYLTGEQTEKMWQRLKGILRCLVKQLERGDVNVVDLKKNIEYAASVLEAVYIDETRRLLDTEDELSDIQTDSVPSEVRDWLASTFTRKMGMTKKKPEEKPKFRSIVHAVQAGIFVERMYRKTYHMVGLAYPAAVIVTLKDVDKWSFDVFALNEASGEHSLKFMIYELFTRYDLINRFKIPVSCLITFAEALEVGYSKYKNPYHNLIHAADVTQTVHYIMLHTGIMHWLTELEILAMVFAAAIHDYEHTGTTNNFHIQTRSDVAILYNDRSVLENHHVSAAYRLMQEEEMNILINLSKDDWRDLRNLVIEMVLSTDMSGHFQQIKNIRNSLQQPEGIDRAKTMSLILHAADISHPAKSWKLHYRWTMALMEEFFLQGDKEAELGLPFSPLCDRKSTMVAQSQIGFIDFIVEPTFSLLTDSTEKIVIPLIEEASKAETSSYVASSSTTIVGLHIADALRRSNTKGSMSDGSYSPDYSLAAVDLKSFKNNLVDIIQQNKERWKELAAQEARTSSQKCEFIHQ
Chain of cAMP and cAMP-inhibited cGMP 3',5'-cyclic phosphodiesterase 10A (Homo sapiens) (Q9Y233 whole entry): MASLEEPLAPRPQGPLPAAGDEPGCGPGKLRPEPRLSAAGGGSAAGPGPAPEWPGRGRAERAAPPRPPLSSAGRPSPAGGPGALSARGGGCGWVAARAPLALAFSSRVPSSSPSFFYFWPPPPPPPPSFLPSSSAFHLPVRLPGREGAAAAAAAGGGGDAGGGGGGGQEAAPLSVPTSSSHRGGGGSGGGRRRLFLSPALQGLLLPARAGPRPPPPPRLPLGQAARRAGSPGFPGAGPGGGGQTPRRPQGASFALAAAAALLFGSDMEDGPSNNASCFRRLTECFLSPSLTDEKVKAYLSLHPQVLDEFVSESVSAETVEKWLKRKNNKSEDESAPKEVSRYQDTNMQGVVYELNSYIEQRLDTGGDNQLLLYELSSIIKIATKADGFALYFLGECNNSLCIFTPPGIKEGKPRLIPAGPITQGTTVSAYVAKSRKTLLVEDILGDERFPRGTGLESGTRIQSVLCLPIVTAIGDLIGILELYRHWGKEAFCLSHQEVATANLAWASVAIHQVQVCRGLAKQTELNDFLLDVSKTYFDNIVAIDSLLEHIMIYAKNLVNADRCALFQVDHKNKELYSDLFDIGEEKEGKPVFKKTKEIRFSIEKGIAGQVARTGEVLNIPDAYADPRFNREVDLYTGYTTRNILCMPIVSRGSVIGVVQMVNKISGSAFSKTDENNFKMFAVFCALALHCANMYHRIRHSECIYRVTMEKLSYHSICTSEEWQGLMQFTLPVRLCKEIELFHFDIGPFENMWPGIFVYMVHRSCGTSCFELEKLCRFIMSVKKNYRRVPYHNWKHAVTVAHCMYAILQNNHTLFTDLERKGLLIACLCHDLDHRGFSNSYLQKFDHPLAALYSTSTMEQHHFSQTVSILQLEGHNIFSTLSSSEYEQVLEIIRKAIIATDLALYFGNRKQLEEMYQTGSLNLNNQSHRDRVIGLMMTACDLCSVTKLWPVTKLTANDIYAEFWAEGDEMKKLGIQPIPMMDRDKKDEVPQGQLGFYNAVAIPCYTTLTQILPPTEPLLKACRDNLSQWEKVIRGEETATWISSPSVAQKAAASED
Chain of Dual 3',5'-cyclic-AMP and -GMP phosphodiesterase 11A (Homo sapiens) (Q9HCR9 whole entry, looked up): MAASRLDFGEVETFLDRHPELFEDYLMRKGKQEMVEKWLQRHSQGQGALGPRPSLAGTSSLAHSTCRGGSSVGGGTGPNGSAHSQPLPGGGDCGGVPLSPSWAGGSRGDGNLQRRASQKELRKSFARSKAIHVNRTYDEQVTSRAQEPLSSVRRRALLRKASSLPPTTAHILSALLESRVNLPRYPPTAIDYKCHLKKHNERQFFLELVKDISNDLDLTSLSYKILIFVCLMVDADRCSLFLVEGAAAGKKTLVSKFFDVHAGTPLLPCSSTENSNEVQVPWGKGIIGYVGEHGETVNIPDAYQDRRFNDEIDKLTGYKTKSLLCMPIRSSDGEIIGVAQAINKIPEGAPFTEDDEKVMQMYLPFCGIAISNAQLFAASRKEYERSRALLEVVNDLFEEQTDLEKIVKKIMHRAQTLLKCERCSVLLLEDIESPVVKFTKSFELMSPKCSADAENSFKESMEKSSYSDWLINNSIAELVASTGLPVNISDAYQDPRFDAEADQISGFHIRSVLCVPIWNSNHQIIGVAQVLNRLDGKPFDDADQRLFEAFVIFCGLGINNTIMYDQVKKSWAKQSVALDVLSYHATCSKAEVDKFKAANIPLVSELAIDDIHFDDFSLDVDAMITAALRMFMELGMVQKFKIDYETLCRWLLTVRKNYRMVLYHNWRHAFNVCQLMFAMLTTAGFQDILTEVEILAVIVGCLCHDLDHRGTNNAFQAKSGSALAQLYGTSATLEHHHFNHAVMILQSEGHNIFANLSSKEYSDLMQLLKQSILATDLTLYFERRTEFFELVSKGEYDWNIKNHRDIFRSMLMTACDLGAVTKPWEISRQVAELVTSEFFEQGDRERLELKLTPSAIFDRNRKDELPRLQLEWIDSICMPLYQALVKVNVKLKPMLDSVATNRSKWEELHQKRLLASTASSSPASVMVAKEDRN
Chain of High affinity cGMP-specific 3',5'-cyclic phosphodiesterase 9A (Homo sapiens) (O76083 whole entry): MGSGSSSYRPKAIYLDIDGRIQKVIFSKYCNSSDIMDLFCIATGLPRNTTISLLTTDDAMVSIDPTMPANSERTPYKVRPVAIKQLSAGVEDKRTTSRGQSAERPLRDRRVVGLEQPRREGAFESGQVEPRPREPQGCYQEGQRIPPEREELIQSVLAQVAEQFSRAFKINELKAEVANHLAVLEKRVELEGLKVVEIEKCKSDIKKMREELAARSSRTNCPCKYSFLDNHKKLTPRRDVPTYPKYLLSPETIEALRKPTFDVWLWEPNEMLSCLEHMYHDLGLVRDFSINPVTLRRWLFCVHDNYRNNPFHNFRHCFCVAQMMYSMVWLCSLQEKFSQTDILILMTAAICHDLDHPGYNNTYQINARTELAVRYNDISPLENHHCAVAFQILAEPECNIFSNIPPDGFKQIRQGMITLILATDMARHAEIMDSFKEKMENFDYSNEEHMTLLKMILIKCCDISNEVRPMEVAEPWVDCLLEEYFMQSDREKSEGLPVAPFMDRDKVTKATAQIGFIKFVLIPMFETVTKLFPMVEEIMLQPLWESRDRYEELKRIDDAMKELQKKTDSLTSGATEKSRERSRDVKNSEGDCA
Chain of cGMP-dependent 3',5'-cyclic phosphodiesterase (Homo sapiens) (O00408 whole entry): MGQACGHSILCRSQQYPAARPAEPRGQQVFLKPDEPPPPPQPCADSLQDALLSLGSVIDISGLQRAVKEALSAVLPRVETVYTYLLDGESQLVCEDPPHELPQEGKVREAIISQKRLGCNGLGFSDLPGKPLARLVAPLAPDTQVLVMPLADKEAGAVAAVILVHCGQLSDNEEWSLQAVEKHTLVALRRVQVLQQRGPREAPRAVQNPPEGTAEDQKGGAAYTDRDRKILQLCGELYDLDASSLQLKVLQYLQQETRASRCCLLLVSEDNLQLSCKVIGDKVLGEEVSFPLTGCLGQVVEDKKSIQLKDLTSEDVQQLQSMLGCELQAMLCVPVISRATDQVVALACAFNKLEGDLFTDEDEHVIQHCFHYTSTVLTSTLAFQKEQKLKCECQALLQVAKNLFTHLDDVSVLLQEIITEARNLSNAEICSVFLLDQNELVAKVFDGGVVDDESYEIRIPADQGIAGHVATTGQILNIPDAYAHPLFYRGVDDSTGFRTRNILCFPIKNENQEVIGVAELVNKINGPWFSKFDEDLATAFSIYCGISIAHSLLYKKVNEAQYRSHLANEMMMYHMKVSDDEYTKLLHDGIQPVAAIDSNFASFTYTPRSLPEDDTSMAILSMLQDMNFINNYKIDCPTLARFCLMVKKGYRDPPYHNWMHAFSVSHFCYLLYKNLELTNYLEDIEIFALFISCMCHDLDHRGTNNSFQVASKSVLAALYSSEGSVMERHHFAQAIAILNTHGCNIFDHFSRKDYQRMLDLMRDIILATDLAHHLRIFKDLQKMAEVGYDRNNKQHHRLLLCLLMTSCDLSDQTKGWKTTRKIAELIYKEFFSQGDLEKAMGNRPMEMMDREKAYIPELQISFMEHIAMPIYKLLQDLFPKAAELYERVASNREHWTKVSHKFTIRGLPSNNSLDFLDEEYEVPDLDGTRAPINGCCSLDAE
Chain of High affinity 3',5'-cyclic-AMP phosphodiesterase 7A (Q13946 whole entry): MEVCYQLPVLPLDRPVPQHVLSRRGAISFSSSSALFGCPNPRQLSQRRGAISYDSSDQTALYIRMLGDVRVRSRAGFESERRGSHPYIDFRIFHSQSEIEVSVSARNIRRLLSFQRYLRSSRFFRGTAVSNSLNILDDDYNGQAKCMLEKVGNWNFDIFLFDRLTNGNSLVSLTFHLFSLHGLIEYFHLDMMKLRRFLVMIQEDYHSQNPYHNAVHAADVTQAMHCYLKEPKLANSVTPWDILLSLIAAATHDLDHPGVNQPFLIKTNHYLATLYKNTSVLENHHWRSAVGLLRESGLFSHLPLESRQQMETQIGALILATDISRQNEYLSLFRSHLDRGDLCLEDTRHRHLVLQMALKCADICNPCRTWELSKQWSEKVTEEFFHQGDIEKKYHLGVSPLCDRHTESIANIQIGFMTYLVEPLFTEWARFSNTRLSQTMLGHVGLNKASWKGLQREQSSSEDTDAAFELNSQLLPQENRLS

Take `OB1OCc2cc(Oc3ccccc3)ccc21`: at Phosphodiesterase 4 [1], the IC50 is 6.8 µM.
For the compound `CN1CCN(S(=O)(=O)c2ccc(Oc3ccc4c(c3)COB4O)cc2)CC1`, the IC50 on Phosphodiesterase 4 [1] was greater than 30 µM.
The same measure, in the same setting: the figure for `O=C(c1ccc(Oc2ccc3c(c2)COB3O)cc1)N1CCOCC1` is 0.57 µM; for `OB1OCc2cc(Oc3ccc(F)cc3)ccc21` it is 7.7 µM.
In the case of `COCc1nc2c([nH]1)c(=O)n(C)c(=O)n2CC(C)C`, the IC50 in series [2] is 10 µM.
`N#Cc1ccc(Oc2cccc3c2B(O)OC3)cc1`: the IC50 at Phosphodiesterase 4 [1] was greater than 30 µM.
As to `C[C@@H]1C[C@H]2[C@@H]3CCC4=CC(=O)C=C[C@]4(C)[C@@]3(F)[C@@H](O)C[C@]2(C)[C@@]1(O)C(=O)CO` [DEXAMETHASONE], the “inhibition (INH)” value in the series with Mus musculus [3] is recorded as 72%.
Turning to `N#Cc1cccc(Oc2ccc3c(c2)COB3O)c1`, the IC50 at Phosphodiesterase 4 [1] is 4.4 µM.
Regarding `Cc1ccc([N+](=O)[O-])cc1S(=O)(=O)N(C)C`, the IC50 in series [4] came out at 2200 nM.
Regarding `OB1OCc2cc(Oc3ccc(C(F)(F)F)cc3)ccc21`, the IC50 on Phosphodiesterase 4 [1] is 0.45 µM.
For `COc1ccc(C2CNC(=O)C2)cc1OC1CCCC1` (stereo not drawn) [ROLIPRAM], the IC50 with PBMC [5] is 160 nM; with PBMC [6], 230 nM; in the series with PBMC [7] it was 230 nM; in the series on PBMC [8], 500 nM; with PBMC [9], 0.88 µM. For the same compound, the “inhibition (INH)” value was 6% in the series with Mus musculus [3] and 53% in the series on Mus musculus [10].
In the case of `Cc1ccc(Oc2ccc3c(c2)COB3O)cc1`, the IC50 at Phosphodiesterase 4 [1] came to 2 µM.
As for `N#Cc1ccc(Oc2ccc3c(c2)B(O)OC3)cc1`, the IC50 at Phosphodiesterase 4 [1] was greater than 30 µM; with PBMC [5], greater than 10000 nM; with PBMC [6] it was greater than 10000 nM; in the series with PBMC [7], greater than 10000 nM; with PBMC [8] it was greater than 10000 nM; in the series with PBMC [9], greater than 10 µM. In addition, in the series on L929, the Activity result was “Non-toxic”. Moreover, the inhibition result in the series with PBMC [11] and in the series with PBMC [12] was “inactive” in each case.
For the compound `O=C(O)c1ccc(Oc2ccc3c(c2)COB3O)cc1`, the concentration for half-maximal inhibition (IC50) on Phosphodiesterase 4 [1] was 6.4 µM; in the series with PBMC [5], greater than 10000 nM; in the series with PBMC [6], greater than 10000 nM; in the series with PBMC [7], greater than 10000 nM; with PBMC [8] it was greater than 10000 nM; with PBMC [9], greater than 10 µM. In the series on L929, the Activity entry is “Non-toxic”. Moreover, the inhibition result in the series with PBMC [11] and in the series with PBMC [12] was “inactive” throughout.
Take `CCN(CC)C(=O)c1ccc(Oc2ccc3c(c2)COB3O)cc1`: on Phosphodiesterase 4 [1], the IC50 is 1.5 µM.
As to `N#Cc1ccc(Oc2cccc3c2COB3O)cc1`, the IC50 at Phosphodiesterase 4 [1] amounted to 6 µM.
Same read-out and setting: the figure for `OB1OCc2cc(Oc3ccc(Cl)cc3)ccc21` is 1.3 µM.
With `N#Cc1ccc(Oc2ccc3c(c2)COB3O)cc1` [CRISABOROLE], the IC50 on Phosphodiesterase 3 turned out to be 6.4 µM; in series [2] it was 6.1 µM; at Phosphodiesterase 4 [1] it was 0.49 µM; in the series with PBMC [5], 540 nM; with PBMC [6], 610 nM; in the series on PBMC [7] it was 830 nM. The figures for the IC50 in the series on PBMC [8], in the series on PBMC [9] and on Phosphodiesterase 4 [13] were 2400 nM, 5.3 µM and 0.11 µM, respectively. The Activity result in the series on L929 is on record as “Non-toxic”. Also, the “inhibition (INH)” value with Mus musculus [3] turned out to be 78%. The inhibition entry (in the series with PBMC [11]; with PBMC [12]; in [14]; in series [15]; in series [16]; in [17]) was “inactive” throughout. Moreover, the inhibition entry in series [18], in [19] and in series [20] was “inactive” in each case.
Take `N#Cc1ccccc1Oc1ccc2c(c1)COB2O`: the IC50 on Phosphodiesterase 4 [1] was found to be 3.7 µM.
In the case of `O=C1CCc2cc(OCCCCc3nnnn3C3CCCCC3)ccc2N1` [CILOSTAZOL], on Phosphodiesterase 3, the IC50 came out at 0.84 µM.
`CCN(CC)S(=O)(=O)c1ccc(Oc2ccc3c(c2)COB3O)cc1`: the IC50 on Phosphodiesterase 4 [1] is 3.4 µM.
With `COc1ccc(Oc2ccc3c(c2)COB3O)cc1`, at Phosphodiesterase 4 [1], the IC50 came to 2.7 µM.
